Laboratory results published in PMC8266240 (Journal of Enzyme Inhibition and Medicinal Chemistry, 2021).
Peptide text beside a SMILES is read from it. * marks the point of attachment. Cbz = O=C(OCc1ccccc1)*; CH2F = FC*

Test system: HeLa cells
Test: Effect of inhibitors/activators on 12A-induced vacuolization in HeLa cells
Type: cell-based, human
Conditions: pre- or co-treated with 12A, 8 h
Summary of the method: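 HeLa cells, alone or with the vacuolization-inducing test compound, were exposed to modulators for 8 h: pan-caspase inhibitor Z-VAD-FMK, autophagy inhibitors 3-MA and LY294002, autophagy activator rapamycin, bafilomycin A1, cycloheximide, ERK1/2 inhibitor PD98059 and JNK inhibitor SP600125. Some inhibitors were given as a 2 h pre-treatment before the test compound. Vacuoles were assessed by microscopy imaging.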

| SMILES | effect on 12A-induced vacuolization |
| --- | --- |
| Cn1cnc(N)c2ncnc1-2 [3-methyladenine] | did not decrease |
| CO[C@H]1C[C@@H]2CC[C@@H](C)[C@@](O)(O2)C(=O)C(=O)N2CCCC[C@H]2C(=O)O[C@H]([C@H](C)C[C@@H]2CC[C@@H](O)[C@H](OC)C2)CC(=O)[C@H](C)/C=C(\C)[C@@H](O)[C@@H](OC)C(=O)[C@H](C)C[C@H](C)/C=C/C=C/C=C/1C [rapamycin] | failed to promote |
| CO/C1=C\C(C)=C\[C@@H](C)[C@@H](O)[C@@H](C)C/C(C)=C/C=C/[C@H](OC)[C@@H]([C@@H](C)[C@@H](O)[C@H](C)[C@@]2(O)C[C@@H](O)[C@H](C)[C@@H](C(C)C)O2)OC1=O [Baf-A1, Bafilomycin A1] | dramatically blocked the formation of vacuoles |
| Oc1c2ccccc2c2c3c(cccc13)N=N2 [SP600125] | significantly decreased |
| C[C@@H]1C[C@@H]([C@H](O)CC2CC(=O)NC(=O)C2)C(=O)[C@@H](C)C1 [CHX, Cycloheximide] | dramatically blocked the formation of vacuoles |
| COC(=O)C[C@H](NC(=O)[C@H](C)NC(=O)[C@@H](NC(=O)OCc1ccccc1)C(C)C)C(=O)CF [Z-VAD-FMK] (Cbz-Val-Ala-Asp(OMe)-CH2F) | not inhibited |
| O=c1cc(N2CCOCC2)oc2c(-c3ccccc3)cccc12 [LY294002] | did not decrease |
| COc1cccc(-c2cc(=O)c3ccccc3o2)c1N [PD98059] | significantly decreased |
